For assay [1], the system named is Escherichia coli. Nature of the assay: Antibacterial activity against Escherichia coli DSM1103 assessed as reduction in microbial growth preincubated for 60 mins under dark condition and measured after 20 to 24 hrs at room temperature by muller hinton broth based dilution assay. The format is functional. Conditions: time 20-24 hrs. The gist of the method:
(§1)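 Bacteria grown overnight at 37 °C for 15−18 h in the dark, then set to 0.5 McFarland (read at 600 nm) and diluted 1:50 in Müller-Hinton broth to (2–8) × 10⁵ CFU/mL. Dark plate held at room temperature, then incubated at 37 °C. After 20−24 h, turbidity was read against the untreated growth control, with blanks subtracted. Compounds tested at ≥10 concentrations in biological triplicate.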

In assay [2] the test system is A549. Put plainly: Phototoxicity against human A549 cells assessed as reduction in cell growth preincubated with compound for 24 hrs followed by blue light irradiation at 468 nm for 7 mins 30 sec and measured after 48 hrs by SRB assay. The conditions noted are these: A549, light or radiation study. The format is functional, cell-based. In a few lines:
(§2)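 Cells (A549 2000, AGS 2500, T24 1500 per well) seeded in Opti-MEM with 2.4% FCS. After 24 h, treated with 25.0−0.3 μM (six levels). After another 24 h, medium was replaced and cells got blue light (468±27 nm, 9.3 J/cm²). Held 48 h at 37 °C, 5% CO2, then TCA-fixed and SRB-stained, read at 540 nm. EC50 from variable-slope fit with 95% CI.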

In assay [3] the test system is A549. Nature of the assay: Phototoxicity against human A549 cells assessed as reduction in cell growth preincubated with compound for 24 hrs under dark condition and measured after 48 hrs by SRB assay. The conditions noted are these: A549, light or radiation study. The format is functional, cell-based. The gist of the method: (§3)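 Dark control plate processed the same way: cells (A549 2000, AGS 2500, T24 1500 per well) in Opti-MEM with 2.4% FCS, dosed at 25.0−0.3 μM 24 h after seeding. Medium renewed after 24 h, then 48 h further at 37 °C, 5% CO2 without light. SRB read-out at 540 nm after TCA fixation. EC50 with 95% CI from variable-slope fit.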

The subject of assay [4] is A549. Put plainly: Photo index, ratio of EC50 for human A549 cells killed in the absence of light to EC50 for human A549 cells killed after irradiation. The format is functional. The gist of the method: (§4)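 SRB assay: cells seeded in Opti-MEM with 2.4% FCS, treated 24 h later with 0.3–25.0 μM, medium replaced after 24 h. Duplicate plates were irradiated with blue light (468 nm, 9.3 J/cm²) or green light (519 nm, 30.0 J/cm²), or kept dark, then held 48 h at 37 °C, 5% CO₂. EC50 from Hill fit; photoindex = EC50 dark / EC50 irradiated.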

The subject of assay [5] is AGS. Put plainly: Phototoxicity against human AGS cells assessed as reduction in cell growth preincubated with compound for 24 hrs followed by blue light irradiation at 468 nm for 7 mins 30 sec and measured after 48 hrs by SRB assay. The format is functional, cell-based. The conditions noted are these: light or radiation study. The gist of the method:
as §2

The subject of assay [6] is AGS. Put plainly: Phototoxicity against human AGS cells assessed as reduction in cell growth preincubated with compound for 24 hrs under dark condition and measured after 48 hrs by SRB assay. The assay is classed as functional, cell-based. The conditions noted are these: light or radiation study. In a few lines: as §3
Background: Sulforhodamine B stains cellular protein and so reports cell mass.

For assay [7], the system named is AGS. Put plainly: Photo index, ratio of EC50 for human AGS cells killed in the absence of light to EC50 for human AGS cells killed after irradiation. The format is functional. In a few lines:
as §4

Assay [8] has as its system T-24. Nature of the assay: Phototoxicity against human T24 cells assessed as reduction in cell growth preincubated with compound for 24 hrs followed by blue light irradiation at 468 nm for 7 mins 30 sec and measured after 48 hrs by SRB assay. The assay is classed as functional, cell-based. The conditions noted are these: T-24, light or radiation study. The gist of the method:
as §2

For assay [9], the system named is T-24. Put plainly: Phototoxicity against human T24 cells assessed as reduction in cell growth preincubated with compound for 24 hrs under dark condition and measured after 48 hrs by SRB assay. The format is functional, cell-based. Conditions: T-24, light or radiation study. In a few lines:
as §3

In assay [10] the test system is T-24. Put plainly: Photo index, ratio of EC50 for human T24 cells killed in the absence of light to EC50 for human T24 cells killed after irradiation. The format is functional. The gist of the method:
as §4

Assay [11] deals with Staphylococcus aureus. Put plainly: Antibacterial activity against Staphylococcus aureus DSM1104 assessed as reduction in microbial growth preincubated for 60 mins under dark condition and measured after 20 to 24 hrs at room temperature by muller hinton broth based dilution assay. The assay is classed as functional. The conditions noted are these: time 20-24 hrs. The gist of the method:
as §1

In assay [12] the test system is Escherichia coli. Put plainly: Antibacterial activity against Escherichia coli DSM1103 assessed as reduction in microbial growth preincubated for 60 mins under dark condition followed by 428 nm light irradiation and measured after 20 to 24 hrs by muller hinton broth based dilution assay. The format is functional. The conditions noted are these: DSM1103, light or radiation study, time 21-25 hrs. In a few lines: (§5)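 PhotoMIC (modified EUCAST broth microdilution): 0.5 McFarland suspensions diluted 1:50 in Mueller-Hinton broth (bacteria, 2–8 × 10⁵ CFU/mL) or 1:10 in double-strength RPMI-1640 (yeast, 0.5–2.5 × 10⁵ CFU/mL); ≥10 concentrations, biological triplicates; 60 min dark preincubation, then 30 J/cm² irradiation or dark duplicate plate; 37 °C, 20–24 h; turbidity versus growth control, blanks subtracted.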

In assay [13] the test system is Escherichia coli. Put plainly: Antibacterial activity against Escherichia coli DSM1103 assessed as reduction in microbial growth preincubated for 60 mins under dark condition followed by 478 nm light irradiation and measured after 20 to 24 hrs by muller hinton broth based dilution assay. The assay is classed as functional. The conditions noted are these: DSM1103, light or radiation study, time 21-25 hrs. In a few lines: as §5

For assay [14], the system named is Escherichia coli. Put plainly: Antibacterial activity against Escherichia coli DSM1103 assessed as reduction in microbial growth preincubated for 60 mins under dark condition followed by 530 nm light irradiation and measured after 20 to 24 hrs by muller hinton broth based dilution assay. The assay is classed as functional. The conditions noted are these: DSM1103, light or radiation study, time 21-25 hrs. In a few lines:
as §5

The subject of assay [15] is Staphylococcus aureus. Put plainly: Antibacterial activity against Staphylococcus aureus DSM1104 assessed as reduction in microbial growth preincubated for 60 mins under dark condition followed by 428 nm light irradiation and measured after 20 to 24 hrs by muller hinton broth based dilution assay. The assay is classed as functional. Conditions: DSM1104, light or radiation study, time 21-25 hrs. The gist of the method:
as §5

Assay [16] relates to Staphylococcus aureus. Nature of the assay: Antibacterial activity against Staphylococcus aureus DSM1104 assessed as reduction in microbial growth preincubated for 60 mins under dark condition followed by 478 nm light irradiation and measured after 20 to 24 hrs by muller hinton broth based dilution assay. The assay is classed as functional. Conditions: DSM1104, light or radiation study, time 21-25 hrs. In a few lines: as §5

The subject of assay [17] is Staphylococcus aureus. Put plainly: Antibacterial activity against Staphylococcus aureus DSM1104 assessed as reduction in microbial growth preincubated for 60 mins under dark condition followed by 530 nm light irradiation and measured after 20 to 24 hrs by muller hinton broth based dilution assay. The format is functional. Conditions: DSM1104, light or radiation study, time 21-25 hrs. The gist of the method:
as §5

The test system of assay [18] is Candida albicans. Nature of the assay: Antifungal activity against Candida albicans 501670 assessed as reduction in microbial growth preincubated for 60 mins under dark condition and measured after 20 to 24 hrs at room temperature by RPMI-1640 based dilution assay.
Assay [19] relates to Candida albicans. Nature of the assay: Antifungal activity against Candida albicans 501670 assessed as reduction in microbial growth preincubated for 60 mins under dark condition followed by 428 nm light irradiation and measured after 20 to 24 hrs by RPMI-1640 based dilution assay. Conditions: Candida albicans, 501670, light or radiation study.
Assay [20] deals with Candida albicans. Put plainly: Antifungal activity against Candida albicans 501670 assessed as reduction in microbial growth preincubated for 60 mins under dark condition followed by 478 nm light irradiation and measured after 20 to 24 hrs by RPMI-1640 based dilution assay. The conditions noted are these: Candida albicans, 501670, light or radiation study.
Assay [21] relates to Candida albicans. Put plainly: Antifungal activity against Candida albicans 501670 assessed as reduction in microbial growth preincubated for 60 mins under dark condition followed by 530 nm light irradiation and measured after 20 to 24 hrs by RPMI-1640 based dilution assay. The conditions noted are these: Candida albicans, 501670, light or radiation study.

One molecule from ChEMBL document CHEMBL5370587, “Fungal Anthraquinone Photoantimicrobials Challenge the Dogma of Cationic Photosensitizers” (J Nat Prod, 2023) can be followed below.

The MIC is the smallest concentration in the dilution series that meets the test's criterion for growth inhibition. Broadly, the EC50 is the concentration that produces a half-maximal response. Take `Cc1cc(O)c2c(c1)C(=O)c1cc(O)cc(O)c1C2=O` [EMODIN]: the MIC was more than 92 µM with Escherichia coli [1]; more than 92 µM in the assay on Staphylococcus aureus [11]; 11.1 µM in the assay with Escherichia coli [12]; more than 92 µM with Escherichia coli [13]; more than 92 µM in the assay with Escherichia coli [14]; 1.85 µM with Staphylococcus aureus [15]. Besides, the MIC in the assay with Staphylococcus aureus [16] is 1.85 µM; in the assay with Staphylococcus aureus [17], 11.1 µM; in the assay on Candida albicans [18], more than 92 µM; in the assay on Candida albicans [19] it was 0.37 µM; in the assay on Candida albicans [20], 2.78 µM; with Candida albicans [21], 46 µM. The 50% effective concentration (EC50) in the assay on A549 [2] was 2900 nM; in the assay with A549 [3], 19000 nM; with AGS [5] it was 1500 nM; with AGS [6], more than 25000 nM; with T-24 [8], 1700 nM; in the assay on T-24 [9], more than 25000 nM. Moreover, the “Ratio EC50” value in the assay on A549 [4] is recorded as 7; in the assay on AGS [7], more than 16; in the assay with T-24 [10], more than 15.
